Records with an inconclusive call do not appear.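 Rule for the calls, unless noted: active = RAM network inhibition above 8.4% in each of two replicates, 3 SD over the compound average; inconclusive = above 8.4% inhibition in only one replicate; inactive = 8.4% inhibition or less in each replicate.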
Legend:
[1] = S. cerevisiae growth inhibition in permissive medium (OD615), pilot counter-assay for S. cerevisiae lifespan shortening project, permissive growth control (AID 705;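 active = growth inhibition above 25% in both replicates, a cutoff set 3 SD above the mean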); conditions: OD615, 24 h, at 10 µM, active compounds read high
In short: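 Material: engineered DeaD yeast; Compound: one dose 10 µM, DMSO 0.25% final; Detection: absorbance (optical density) at 615 nm; Buffer or medium: permissive raffinose/galactose medium; Timing: 24 h exposure, 30 °C.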

[2] = S. cerevisiae growth inhibition in restrictive medium, OD615, pilot screen, restrictive growth control, yeast lifespan reduction project (AID 706;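 active = growth inhibition above a set limit, 3 SD over mean compound inhibition, in both replicates, cut at about 43% in these data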;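 note: modified DeaD lifespan yeast strain shifted to restrictive glucose medium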); conditions: OD615, 48 h, at 10 µM, active compounds read high
In short: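 Buffer or medium: restrictive glucose medium (CSMM-D); test system: modified S. cerevisiae; doses: single dose of 10 µM compound final, 0.25% DMSO; schedule: 48 h compound exposure at 30 °C; detection: absorbance (optical density) measured at 615 nm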

[3] = doxorubicin toxicity protection in MRP-1 cells – H69AR cells, CellTiter-Glo, duplicate, MRP-1 activator project, pilot screen (AID 807;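 active = viability increase at or above a cutoff of the median across tested compounds plus 3 SD, cut at about 8.5% in these data, passing the limit was not always enough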;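 note: compound pretreatment 18-22 h then 72 h combined with doxorubicin; 0% = doxorubicin alone and 100% = vehicle without doxorubicin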); conditions: H69AR viability with doxorubicin, CellTiter-Glo luminescence; at 10 µM; active compounds read high
[4] = viability of HCT116 without oncogenic beta-catenin – human colon tumor cells, pilot screen (AID 823;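 active = cell viability at or below a set limit in both duplicate runs, the limit being the all-compound median minus 4 SD, cut at about 23% in these data, passing the limit was not always enough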;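 note: 0% = wells killed by 20 µM Hyamine and 100% = untreated DMSO cell wells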); conditions: HCT116 beta-catenin knockout viability, CellTiter-Glo, 60 h; at 10 µM; active compounds read low
[5] = viability of PTEN-null HCT116 cells – cell-based, HCT116 clonal line, CellTiter-Glo, pilot screen (AID 824;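 active = viability at or below 27.92% in each of two runs, the all-compound median minus 4 SD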;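 note: 0% = 20 µM Hyamine control and 100% = vehicle cell control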); conditions: HCT116 PTEN-deleted viability, 60 h, at 10 µM, active compounds read low
[6] = RAM pathway blockade in budding yeast – dse1pr::URA3 reporter, 5-FOA selection, pilot screen (AID 869;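 active = inhibition over a set limit, the all-compound mean plus 3 SD, in both replicate runs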;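 note: 0% = DMSO wells with no growth and 100% = 10 µM 1-NA-PP1 with full growth; RAM network block rescues cells from 5-FOA so hits raise OD615 growth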); conditions: S. cerevisiae dse1pr::URA3 5-FOA growth, OD615, 2 d; at 10 µM; active compounds read high; strain carries analog-sensitive mutant Cbk1 kinase
[7] = RAM signaling pathway blockade in yeast – S. cerevisiae, Pdr1DBD-CYC8 efflux-inhibited sensitized strain, primary screen (AID 1298);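 note: 0% = DMSO untreated cells without growth and 100% = 10 µM 1-NA-PP1 full growth; higher means more yeast growth rescued from 5-FOA killing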; conditions: S. cerevisiae cbk1-as DSE1-URA3 strain, 5-FOA growth OD615, 2 d; at 50 µM; active compounds read high

CC1=C(C(=O)OCC2CCCO2)C(c2ccncc2)C2=C(CCCC2=O)N1 (configuration not stated)
inactive: growth inhibition [1] -16.7% | growth inhibition [2] -8.36% | viability increase [3] -1.77% | viability [4] 98.9% | viability [5] 98.1% | inhibition [6] 2.9% | RAM network inhibition [7] 1.82%

Cn1cc(CC(=O)NCCCN2CCCC2=O)c2ccccc21
inactive: growth inhibition [1] -3.36% | growth inhibition [2] -11.5% | viability increase [3] -1.83% | viability [4] 99.3% | viability [5] 87.3% | inhibition [6] 0.77% | RAM network inhibition [7] -0.89%

CC(=O)N1CCC(N(CCN2CCOCC2)C(=O)Nc2ccc(Cl)c(Cl)c2)CC1
inactive: growth inhibition [1] -8.97% | growth inhibition [2] -0.8% | viability increase [3] -1.49% | viability [4] 97% | viability [5] 95.6% | inhibition [6] 2.5% | RAM network inhibition [7] 1.45%

COc1cc(C(=O)N2CCN(C(=O)c3ccco3)CC2)cc(OC)c1OC
inactive: growth inhibition [1] -7.33% | growth inhibition [2] -2.3% | viability increase [3] -0.58% | viability [4] 100% | viability [5] 97.5% | inhibition [6] 0.16% | RAM network inhibition [7] 6.85%

O=C(c1cccc(S(=O)(=O)N2CCOCC2)c1)N1CCOCC1
inactive: growth inhibition [1] -3.56% | growth inhibition [2] -5.11% | viability increase [3] -0.71% | viability [4] 101% | viability [5] 97.9% | inhibition [6] 0.835% | RAM network inhibition [7] 1.18%

CCOc1ccc(N(CC(=O)Nc2ccc(C)cc2)S(=O)(=O)c2c(C)noc2C)cc1
inactive: growth inhibition [1] -18.5% | growth inhibition [2] -19.6% | viability increase [3] -3.45% | viability [4] 79.4% | viability [5] 67.4% | inhibition [6] 1.29% | RAM network inhibition [7] 4.04%

Cn1c(NC(=O)c2ccc(F)c(F)c2)cc(=O)n(C)c1=O
inactive: growth inhibition [1] -2.93% | growth inhibition [2] -3.23% | viability increase [3] -1.64% | viability [4] 95.7% | viability [5] 93.4% | inhibition [6] 0.925% | RAM network inhibition [7] 0.81%

COc1ccccc1Nc1cc(C(=O)NCCCN2CCOCC2)c2ccccc2n1
inactive: growth inhibition [1] -7.99% | growth inhibition [2] -0.795% | viability increase [3] -3.47% | viability [4] 89.1% | viability [5] 91.4% | inhibition [6] 0.455% | RAM network inhibition [7] 0.58%

NC(=O)CCc1c[nH]c2ccccc12
inactive: growth inhibition [1] -1.2% | growth inhibition [2] -4.15% | viability increase [3] -3.35% | viability [4] 91% | viability [5] 94.2% | inhibition [6] 2.47% | RAM network inhibition [7] 5.98%

COc1ccc(-n2c(Cn3c(=O)sc4ccccc43)nnc2SC)cc1
inactive: growth inhibition [1] -12.1% | growth inhibition [2] -8.38% | viability increase [3] -2.26% | viability [4] 101% | viability [5] 89.6% | inhibition [6] 2.47% | RAM network inhibition [7] 1.33%

O=C(Nc1ccccc1)c1ccccc1O
inactive: growth inhibition [1] 1.28% | growth inhibition [2] 13.7% | viability increase [3] -1.14% | viability [4] 92.2% | viability [5] 83.2% | inhibition [6] -0.42% | RAM network inhibition [7] -1.46%

COc1ccc(S(=O)(=O)NCc2cn3c(C)csc3n2)cc1F
inactive: growth inhibition [1] -21% | growth inhibition [2] -8.7% | viability increase [3] 0.05% | viability [4] 94.1% | viability [5] 93.3% | inhibition [6] 0.86% | RAM network inhibition [7] -0.48%

Cc1ccc(C(=O)NCCn2cc(SCC(=O)Nc3cc(C)on3)c3ccccc32)cc1
inactive: growth inhibition [1] -3.4% | growth inhibition [2] 9.18% | viability increase [3] 1.75% | viability [4] 87.4% | viability [5] 96.9% | inhibition [6] 0.015% | RAM network inhibition [7] 0.42%

COCC(=O)NCCc1nc2ccccc2[nH]1
inactive: growth inhibition [1] -0.385% | growth inhibition [2] 1.45% | viability increase [3] -2.27% | viability [4] 98.7% | viability [5] 99.1% | inhibition [6] -0.325% | RAM network inhibition [7] 0.89%

Cc1c(C#N)c2ccccc2n1CCOc1ccccc1F
inactive: growth inhibition [1] -5.92% | growth inhibition [2] -11.9% | viability increase [3] 1.94% | viability [4] 69.8% | viability [5] 68.5% | inhibition [6] 2.25% | RAM network inhibition [7] 6.77%

COC(=O)Cn1c(CN2CCN(c3ccc(F)cc3)CC2)nc2c1c(=O)n(C)c(=O)n2C
inactive: growth inhibition [1] -1.31% | growth inhibition [2] -4.9% | viability increase [3] -0.86% | viability [4] 85.1% | viability [5] 86.2% | inhibition [6] 2.88% | RAM network inhibition [7] 1.93%

COc1ccc(C2C(C(=O)Nc3cccc(C)n3)c3ccccc3C(=O)N2C)cc1OC (configuration not stated)
inactive: growth inhibition [1] 5.62% | growth inhibition [2] 5.49% | viability increase [3] -1.04% | viability [4] 103% | viability [5] 99.6% | inhibition [6] -0.04% | RAM network inhibition [7] 3.5%

CCOc1ccc(C(=O)NCc2ccncc2)cc1OCC
inactive: growth inhibition [1] 8.96% | growth inhibition [2] 7.73% | viability increase [3] -0.92% | viability [4] 92.9% | viability [5] 90% | inhibition [6] 2.33% | RAM network inhibition [7] 0.83%

COCCNc1cc(C)nc2c(-c3ccccc3OC)c(C)nn12
inactive: growth inhibition [1] -1.17% | growth inhibition [2] 4.02% | viability increase [3] -2.38% | viability [4] 97.2% | viability [5] 94.2% | inhibition [6] 1.74% | RAM network inhibition [7] 0.56%

CCOCCCNC(=O)C(c1ccc(Cl)cc1)N1CCN(c2ccccc2)CC1 (configuration not stated)
inactive: growth inhibition [1] -7.14% | growth inhibition [2] 6.11% | viability increase [3] -2.39% | viability [4] 87% | viability [5] 85% | inhibition [6] 0.95% | RAM network inhibition [7] 3.13%

O=C(CCSCCC(=O)NCc1cccs1)NCc1cccs1
inactive: growth inhibition [1] -5.92% | growth inhibition [2] 3.44% | viability increase [3] -1.73% | viability [4] 94.5% | viability [5] 96.3% | inhibition [6] 3.47% | RAM network inhibition [7] 2.86%

CCOC(=O)c1ccc(NC(=O)C(C)N2C(=O)c3ccccc3C2=O)cc1 (configuration not stated)
inactive: growth inhibition [1] -13.1% | growth inhibition [2] -21.9% | viability increase [3] 0.15% | viability [4] 104% | viability [5] 100% | inhibition [6] 0.645% | RAM network inhibition [7] 4.7%

Cn1c(=O)[nH]c(=O)c2c1nc(NC1CCCCC1)n2CCO
inactive: growth inhibition [1] -16.7% | growth inhibition [2] -22.4% | viability increase [3] -2.15% | viability [4] 102% | viability [5] 97.9% | inhibition [6] 1.19% | RAM network inhibition [7] 3.67%

O=C(Nc1ccccc1Cl)c1ccc(S(=O)(=O)N2CCOCC2)cc1
inactive: growth inhibition [1] -11.5% | growth inhibition [2] -7.41% | viability increase [3] -0.1% | viability [4] 111% | viability [5] 99.4% | inhibition [6] 0.585% | RAM network inhibition [7] 2.05%

COc1cccc(C2CC(c3ccc(Cl)cc3)Nc3nc(N)nn32)c1 (configuration not stated)
inactive: growth inhibition [1] 4.02% | growth inhibition [2] 11.4% | viability increase [3] 3.49% | viability [4] 91.4% | viability [5] 83% | inhibition [6] 1.92% | RAM network inhibition [7] 6.11%

CCOC(=O)C1CCN(C(=O)Cn2cc3c(n2)CCC(C)C3)CC1 (configuration not stated)
inactive: growth inhibition [1] -5.55% | growth inhibition [2] -0.07% | viability increase [3] 0.98% | viability [4] 97.6% | viability [5] 95.6% | inhibition [6] 1.87% | RAM network inhibition [7] 1.77%

O=C(NCc1ccc2c(c1)OCO2)c1nnc(Cc2ccc(Cl)cc2)o1
inactive: growth inhibition [1] -5.43% | growth inhibition [2] 4.12% | viability increase [3] 2.05% | viability [4] 103% | viability [5] 103% | inhibition [6] 2.2% | RAM network inhibition [7] 5.48%

CN(C(=O)c1cnc2n(c1=O)CCS2)C1CCCCC1
inactive: growth inhibition [1] -9.04% | growth inhibition [2] -5.85% | viability increase [3] -0.01% | viability [4] 105% | viability [5] 110% | inhibition [6] 1.5% | RAM network inhibition [7] 3.96%

Nc1c(C(=O)CCC(=O)O)oc2ccc(Cl)cc12
inactive: growth inhibition [1] 5.78% | growth inhibition [2] -0.24% | viability increase [3] -2.01% | viability [4] 100% | viability [5] 99.4% | inhibition [6] 0.635% | RAM network inhibition [7] 5.46%

COc1ccc2nc(NC(=O)c3ccc4ncsc4c3)sc2c1
inactive: growth inhibition [1] 0.465% | growth inhibition [2] 13% | viability increase [3] -3.84% | viability [4] 81.3% | viability [5] 82.5% | inhibition [6] 3.54% | RAM network inhibition [7] 8.79%

CCOC(=O)c1ccc(N2CSC3=C(C#N)C(c4cccs4)CC(=O)N3C2)cc1 (configuration not stated)
inactive: growth inhibition [1] 6.68% | growth inhibition [2] 28.2% | viability increase [3] -1.48% | viability [4] 103% | viability [5] 85.3% | inhibition [6] 1.52% | RAM network inhibition [7] 2.37%

O=C1CCc2cc(S(=O)(=O)NC(Cc3ccccc3)C(=O)NCC3CCCO3)ccc2N1 (configuration not stated)
inactive: growth inhibition [1] -8.29% | growth inhibition [2] -8.79% | viability increase [3] -2.76% | viability [4] 94.3% | viability [5] 92.8% | inhibition [6] 2.2% | RAM network inhibition [7] 1.49%

O=C(COc1ccc(Cl)cc1)OCC(=O)N1CCCC1
inactive: growth inhibition [1] -6.8% | growth inhibition [2] -26.8% | viability increase [3] -2.32% | viability [4] 94.5% | viability [5] 95.3% | inhibition [6] 1.44% | RAM network inhibition [7] 3.51%

CCN1CCN(Cc2nc3c(c(=O)n(C)c(=O)n3C)n2Cc2ccc(Cl)cc2Cl)CC1
inactive: growth inhibition [1] -9.72% | growth inhibition [2] -16.2% | viability increase [3] -3.62% | viability [4] 99.1% | viability [5] 98.8% | inhibition [6] 0.615% | RAM network inhibition [7] 1.52%

COc1cccc(-c2nc(CS(=O)(=O)CC(=O)NCCC(C)C)c(C)o2)c1
inactive: growth inhibition [1] 3.72% | growth inhibition [2] 7.53% | viability increase [3] 0.8% | viability [4] 94% | viability [5] 89.1% | inhibition [6] 0.36% | RAM network inhibition [7] 1.13%

CCOC(=O)C1CCN(CC(O)COc2ccc(C(C)=O)cc2)CC1 (configuration not stated)
inactive: growth inhibition [1] -1.86% | growth inhibition [2] -5.14% | viability increase [3] -0.88% | viability [4] 97.6% | viability [5] 91.6% | inhibition [6] 0.87% | RAM network inhibition [7] 2.51%

— PubChem BioAssay
